ChEMBL document CHEMBL5370545 (Eur J Med Chem, 2023)

What was measured:
[1] = tested on: HT-29; assay: Cytotoxicity against human HT-29 cells expressing heterozygous BRAF V600E mutant assessed as cell growth measured after 7 days of treatment by crystal violet assay; assay type: functional, cell-based; conditions: HT-29, 168 h
In short: (§1)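 Cells seeded in 12-well plates: 8505C at 3 × 10^3, C32 at 10^4, HT29 at 5 × 10^3. Treated 24 h later with a dose series or DMSO vehicle for 7 days. Fixed in 4% PFA and stained with 0.1% crystal violet in 20% methanol. Destained with 10% acetic acid and read at 590 nm. Normalised to vehicle; mean ± SEM of three independent experiments.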

[2] = tested on: 8505C; assay: Cytotoxicity against human 8505C cells expressing homozygous BRAF V600E mutant assessed as cell growth measured after 7 days of treatment by crystal violet assay; assay type: functional, cell-based; conditions: 168 h; in short: as §1
[3] = tested on: C32; assay: Cytotoxicity against human C32 cells expressing heterozygous BRAF V600E mutant assessed as cell growth measured after 7 days of treatment by crystal violet assay; assay type: functional, cell-based; conditions: C32, 168 h; in short: as §1
[4] = Cytotoxicity against human cells expressing heterozygous BRAF V600E mutant assessed as cell growth measured after 7 days of treatment by crystal violet assay; conditions: 168 h
[5] = Stability of compound in foetal bovine serum at 100 uM measured for 2 to 48 hrs by reverse phase HPLC chromatographic analysis; assay type: ADME, cell-free, Bos taurus; conditions: cattle, time 2-48 hrs
In short: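 Held at 100 µM in foetal bovine serum at 37 °C for up to 48 h (2–48 h). Each aliquot diluted 1:10 in pH 7.4 culture medium before RP-HPLC with a 35 min 0.1% TFA water/acetonitrile gradient. Chromatographic profile monitored.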

[6] = Chemical stability of compound in cell culture medium at 100 uM at acidic pH measured for 2 to 48 hrs by reverse phase HPLC chromatographic analysis; assay type: physicochemical; conditions: time 2-48 hrs
In short: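 Incubated at 100 µM, 37 °C, in phenol red-free DMEM High Glucose at pH 5, 7.4 or 8 for up to 48 h (2–48 h). Aliquots taken at each time point and analysed by RP-HPLC with a 35 min 0.1% TFA water/acetonitrile gradient. Chromatographic profile and 640/330 nm peak-area ratio followed.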

[7] = Drug uptake in human A-375 cells harboring BRAF V600E mutant assessed as fluorescent signal at cytoplasm at 0.5 uM measured after 48 hrs by fluorescence microscopy; assay type: ADME, cell-based; conditions: a-375, 48 h
In short: (§2)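 A375 and HeLa cells seeded at 3 × 10^4 and treated 24 h later with 0.5 µM compound or DMSO vehicle for 48 h. Washed with PBS, fixed in 4% formaldehyde for 10 min at room temperature, and stained with DAPI and phalloidin. Cy5 signal imaged by inverted fluorescence microscopy.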

[8] = tested on: Serine/threonine-protein kinase B-raf (Homo sapiens), P15056 [V600E]; assay: Displacement of Vemurafenib from BRAF V600E mutant in human WM278 cells assessed as increase in cyno-fluorescence measured after 90 mins by flow cytometry based displacement assay; assay type: cell-based
Chain of Serine/threonine-protein kinase B-raf (Homo sapiens), P15056 [V600E] (P15056 whole entry V600E): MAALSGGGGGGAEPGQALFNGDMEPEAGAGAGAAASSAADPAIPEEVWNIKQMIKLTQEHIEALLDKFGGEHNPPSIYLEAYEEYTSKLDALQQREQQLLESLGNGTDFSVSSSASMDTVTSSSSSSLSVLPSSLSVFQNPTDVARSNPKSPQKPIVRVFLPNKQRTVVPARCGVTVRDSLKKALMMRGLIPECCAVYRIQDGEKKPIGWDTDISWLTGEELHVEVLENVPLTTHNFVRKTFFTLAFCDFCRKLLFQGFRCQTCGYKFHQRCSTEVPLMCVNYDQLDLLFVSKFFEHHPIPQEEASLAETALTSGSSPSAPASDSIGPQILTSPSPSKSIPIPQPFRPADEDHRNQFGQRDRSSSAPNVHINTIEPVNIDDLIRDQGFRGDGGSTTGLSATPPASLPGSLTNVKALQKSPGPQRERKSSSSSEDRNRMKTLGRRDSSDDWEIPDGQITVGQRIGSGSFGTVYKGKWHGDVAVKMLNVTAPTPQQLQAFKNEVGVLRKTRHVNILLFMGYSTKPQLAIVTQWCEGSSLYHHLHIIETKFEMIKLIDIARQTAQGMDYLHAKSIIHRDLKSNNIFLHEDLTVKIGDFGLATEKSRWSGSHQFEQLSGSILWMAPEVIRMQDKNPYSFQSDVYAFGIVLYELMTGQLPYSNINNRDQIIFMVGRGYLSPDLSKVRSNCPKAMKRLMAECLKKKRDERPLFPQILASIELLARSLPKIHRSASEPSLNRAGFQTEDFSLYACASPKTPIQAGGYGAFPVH
In short: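 Without washing, the Cy5 probe was added at 0, 0.05, 0.2, 1 and 2 µM for 90 min more. Cells were washed three times with medium (15 min each), imaged live, detached, and cell-associated Cy5 fluorescence was quantified by flow cytometry.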

[9] = Drug uptake in human Hela cells assessed as fluorescent signal at 0.5 uM measured after 48 hrs by fluorescence microscopy; assay type: ADME, cell-based; in short: as §2
[10] = target: Serine/threonine-protein kinase B-raf (Homo sapiens, UniProt P15056, V600E); assay: biochemical
Chain of Serine/threonine-protein kinase B-raf (P15056 2-766 V600E limits assumed): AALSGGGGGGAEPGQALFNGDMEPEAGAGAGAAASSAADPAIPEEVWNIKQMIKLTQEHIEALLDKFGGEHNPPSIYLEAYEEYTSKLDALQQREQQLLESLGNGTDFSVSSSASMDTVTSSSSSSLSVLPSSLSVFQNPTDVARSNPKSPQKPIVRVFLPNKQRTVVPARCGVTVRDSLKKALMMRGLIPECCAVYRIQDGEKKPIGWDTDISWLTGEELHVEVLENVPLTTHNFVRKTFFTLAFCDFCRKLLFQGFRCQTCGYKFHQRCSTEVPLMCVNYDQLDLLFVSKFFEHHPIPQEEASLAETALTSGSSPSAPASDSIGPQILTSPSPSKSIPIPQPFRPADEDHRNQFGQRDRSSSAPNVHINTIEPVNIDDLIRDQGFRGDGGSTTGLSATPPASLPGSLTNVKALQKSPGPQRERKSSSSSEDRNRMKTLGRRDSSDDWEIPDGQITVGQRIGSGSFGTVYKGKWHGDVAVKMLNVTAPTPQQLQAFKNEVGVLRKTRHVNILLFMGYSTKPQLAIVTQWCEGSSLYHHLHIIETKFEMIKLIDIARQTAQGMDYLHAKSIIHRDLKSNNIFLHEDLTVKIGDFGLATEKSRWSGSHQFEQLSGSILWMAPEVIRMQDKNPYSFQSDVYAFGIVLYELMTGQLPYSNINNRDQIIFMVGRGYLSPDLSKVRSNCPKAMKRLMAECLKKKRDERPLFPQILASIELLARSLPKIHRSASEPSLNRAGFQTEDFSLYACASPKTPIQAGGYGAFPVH

Stability [5]	Stability [6]	Drug uptake [7]	Activity [8]	Drug uptake [9]	Kd [10]	SMILES	IC50 [1]	IC50 [2]	IC50 [3]	IC50 [4]
–	–	–	–	–	–	CCCS(=O)(=O)Nc1ccc(F)c(C(=O)c2c[nH]c3ncc(-c4ccc(N)cc4)cc23)c1F	27 nM	620 nM	12 nM	15 nM
Stable	Unstable	Active	Dose-Dependent Effect	Not Active	13 nM	CCCS(=O)(=O)Nc1ccc(F)c(C(=O)c2c[nH]c3ncc(-c4ccc(NC(=O)COCCOCCNC(=O)CCCCC[N+]5=C(/C=C/C=C/C=C6\N(C)c7ccccc7C6(C)C)C(C)(C)c6ccccc65)cc4)cc23)c1F.O=C([O-])C(F)(F)F	340 nM	2500 nM	630 nM	570 nM
–	–	–	–	–	–	CCCS(=O)(=O)Nc1ccc(F)c(C(=O)c2c[nH]c3ncc(-c4ccc(Cl)cc4)cc23)c1F [VEMURAFENIB]	49 nM	2940 nM	84 nM	150 nM
